Holding throughout (format): functional
Assay [1] relates to Aspergillus flavus. Kind of assay: Antifungal activity against Aspergillus flavus MTCC 277 at 100 ug/ml after 48 hrs by agar well diffusion method. As to conditions: MTCC 277, 48 h, read-out: IZ. The essentials:
(§1)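 Test samples and DMSO controls incubated at 27 °C for 48 h. Inhibition zone diameter measured in mm. Three to four replicates per treatment.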
For orientation: A growth-free zone around the sample is the usual read-out of agar diffusion tests.

For assay [2], the system named is Aspergillus niger. Kind of assay: Antifungal activity against Aspergillus niger MTCC 344 at 100 ug/ml after 48 hrs by agar well diffusion method. The conditions noted are these: MTCC 344, 48 h, read-out: IZ. Summed up:
as §1

The test system of assay [3] is Saccharomyces cerevisiae. Nature of the assay: Antifungal activity against Saccharomyces cerevisiae MTCC 36 at 100 ug/ml after 48 hrs by agar well diffusion method. The conditions noted are these: MTCC 36, 48 h, read-out: IZ. Summed up:
as §1

Assay [4] has as its system Diutina rugosa. Nature of the assay: Antifungal activity against Candida rugosa NCIM 3462 at 100 ug/ml after 48 hrs by agar well diffusion method. The conditions noted are these: NCIM 3462, 48 h, read-out: IZ. The essentials: as §1
The subject of assay [5] is Candida albicans. Kind of assay: Antifungal activity against Candida albicans MTCC 227 at 100 ug/ml after 48 hrs by agar well diffusion method. The conditions noted are these: MTCC 227, 48 h, read-out: IZ. The essentials:
as §1

Assay [6] concerns Aspergillus flavus. Nature of the assay: Antifungal activity against Aspergillus flavus MTCC 277 at 50 ug/ml after 48 hrs by agar well diffusion method. The conditions noted are these: MTCC 277, 48 h, read-out: IZ. The essentials:
as §1

The subject of assay [7] is Aspergillus niger. Kind of assay: Antifungal activity against Aspergillus niger MTCC 344 at 50 ug/ml after 48 hrs by agar well diffusion method. The conditions noted are these: MTCC 344, 48 h, read-out: IZ. The essentials:
as §1

Assay [8] concerns Saccharomyces cerevisiae. Kind of assay: Antifungal activity against Saccharomyces cerevisiae MTCC 36 at 50 ug/ml after 48 hrs by agar well diffusion method. As to conditions: MTCC 36, 48 h, read-out: IZ. Summed up:
as §1

Assay [9] relates to Diutina rugosa. Kind of assay: Antifungal activity against Candida rugosa NCIM 3462 at 50 ug/ml after 48 hrs by agar well diffusion method. As to conditions: NCIM 3462, 48 h, read-out: IZ. Summed up:
as §1

The subject of assay [10] is Candida albicans. Nature of the assay: Antifungal activity against Candida albicans MTCC 227 at 50 ug/ml after 48 hrs by agar well diffusion method. As to conditions: MTCC 227, 48 h, read-out: IZ. The essentials:
as §1

The next assay relates to Klebsiella pneumoniae. Kind of assay: Antibacterial activity against Klebsiella pneumoniae MTCC 618 by broth dilution method. Summed up:
(§2)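 Broth dilution per NCCL standards; all phosphorus ylides and conjugated alkynes tested in vitro.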
On the technique in general: In broth dilution the organism is exposed to a series of concentrations in liquid medium.

Another assay has as its system Pseudomonas aeruginosa. Nature of the assay: Antibacterial activity against Pseudomonas aeruginosa MTCC 741 by broth dilution method. Summed up: as §2
For a further assay, the system named is Escherichia coli. Kind of assay: Antibacterial activity against Escherichia coli MTCC 443 by broth dilution method. Summed up:
as §2

The subject of assay [11] is Staphylococcus epidermidis. Kind of assay: Antibacterial activity against Staphylococcus epidermidis MTCC 435 by broth dilution method. The essentials:
as §2

Another assay has as its system Staphylococcus aureus. Kind of assay: Antibacterial activity against Staphylococcus aureus MTCC 96 by broth dilution method. The essentials:
as §2

A further assay concerns Bacillus subtilis. Kind of assay: Antibacterial activity against Bacillus subtilis MTCC 441 by broth dilution method. The essentials:
as §2

This passage reports zone of inhibition and MIC results from ChEMBL document CHEMBL2424522, “Demonic axe-like conjugated alkynes in combating microbes” (2013).

In brackets after ≈: the same amount, converted by molar mass.

Turning to `CCOC(=O)C#Cc1ccc(Cl)nc1`, the zone of inhibition at 100 µg/mL with Aspergillus flavus [1] stood at 25 mm; in the assay on Aspergillus niger [2] it was 29 mm; with Saccharomyces cerevisiae [3], 29 mm; in the assay with Diutina rugosa [4], 15 mm; with Candida albicans [5], 20 mm. The zone of inhibition at 50 µg/mL in the assay on Aspergillus flavus [6] worked out at 20 mm; with Aspergillus niger [7], 25 mm; in the assay with Saccharomyces cerevisiae [8], 25 mm; in the assay with Diutina rugosa [9], 10 mm; in the assay with Candida albicans [10], 15 mm. In addition, the MIC was 6.25 µg/mL (≈ 29.8 µM) against Klebsiella pneumoniae; 0.78 µg/mL (≈ 3.72 µM) against Pseudomonas aeruginosa; 100 µg/mL (≈ 477 µM) in the assay on Escherichia coli; 50 µg/mL (≈ 239 µM) in assay [11]; 1.56 µg/mL (≈ 7.44 µM) against Staphylococcus aureus; 6.25 µg/mL (≈ 29.8 µM) in the assay on Bacillus subtilis.
Consider `N#CC#Cc1cc(F)c(Cl)nc1Cl`, for which the zone of inhibition at 100 µg/mL stood at 25 mm with Aspergillus flavus [1]; 24 mm with Aspergillus niger [2]; 10 mm in the assay with Saccharomyces cerevisiae [3]; 11 mm with Diutina rugosa [4]; 16 mm with Candida albicans [5]. Besides, the zone of inhibition at 50 µg/mL was found to be 20 mm with Aspergillus flavus [6]; 20 mm with Aspergillus niger [7]; 0 mm in the assay with Saccharomyces cerevisiae [8]; 0 mm with Diutina rugosa [9]; 11 mm in the assay with Candida albicans [10]. Moreover, the MIC in the assay with Klebsiella pneumoniae is 12.5 µg/mL (≈ 58.1 µM); against Pseudomonas aeruginosa, 100 µg/mL (≈ 465 µM); in the assay with Escherichia coli, 100 µg/mL (≈ 465 µM); in [11], 25 µg/mL (≈ 116 µM); in the assay with Staphylococcus aureus, 12.5 µg/mL (≈ 58.1 µM); in the assay with Bacillus subtilis, 6.25 µg/mL (≈ 29.1 µM).
As for `Cc1ccccc1C#CC#N`, the zone of inhibition at 100 µg/mL with Aspergillus flavus [1], with Aspergillus niger [2], in the assay on Saccharomyces cerevisiae [3], in the assay with Diutina rugosa [4] and in the assay with Candida albicans [5] was 0 mm each time. Besides, the zone of inhibition at 50 µg/mL in the assay on Aspergillus flavus [6], in the assay on Aspergillus niger [7], in the assay on Saccharomyces cerevisiae [8], in the assay on Diutina rugosa [9] and with Candida albicans [10] was 0 mm in each case. Also, the MIC (in the assay on Klebsiella pneumoniae; with Pseudomonas aeruginosa; with Escherichia coli; in assay [11]; against Staphylococcus aureus; against Bacillus subtilis) was greater than 150 µg/mL in each case.
In the case of `N#CC#Cc1ccc(Cl)nc1`, the zone of inhibition at 100 µg/mL in the assay on Aspergillus flavus [1] was 47 mm; in the assay on Aspergillus niger [2], 43 mm; in the assay on Saccharomyces cerevisiae [3], 10 mm; with Diutina rugosa [4] it was 28 mm; with Candida albicans [5], 40 mm. The zone of inhibition at 50 µg/mL in the assay on Aspergillus flavus [6] was found to be 44 mm; in the assay with Aspergillus niger [7], 39 mm; in the assay on Saccharomyces cerevisiae [8] it was 0 mm; in the assay on Diutina rugosa [9], 33 mm; in the assay on Candida albicans [10] it was 35 mm. For the same compound, the MIC in the assay with Klebsiella pneumoniae amounted to 3.12 µg/mL (≈ 19.2 µM); against Pseudomonas aeruginosa it was 0.78 µg/mL (≈ 4.8 µM); in the assay with Escherichia coli, 100 µg/mL (≈ 615 µM); in [11], 6.25 µg/mL (≈ 38.4 µM); in the assay with Staphylococcus aureus, 1.56 µg/mL (≈ 9.6 µM); against Bacillus subtilis, 1.56 µg/mL (≈ 9.6 µM).
Consider `CCOC(=O)C#CC(C)(C)C`, for which the zone of inhibition at 100 µg/mL in the assay with Aspergillus flavus [1], in the assay on Aspergillus niger [2], in the assay on Saccharomyces cerevisiae [3], in the assay on Diutina rugosa [4] and in the assay on Candida albicans [5] was 0 mm throughout. For the same compound, the zone of inhibition at 50 µg/mL with Aspergillus flavus [6], in the assay on Aspergillus niger [7], with Saccharomyces cerevisiae [8], in the assay with Diutina rugosa [9] and in the assay with Candida albicans [10] was 0 mm in each case. In addition, the minimum inhibitory concentration (MIC) (with Klebsiella pneumoniae; against Pseudomonas aeruginosa; in the assay with Escherichia coli; in assay [11]; in the assay with Staphylococcus aureus; against Bacillus subtilis) was greater than 150 µg/mL in each case.
Regarding `CC(C)OC(=O)C#Cc1ccc(Cl)nc1`, the zone of inhibition at 100 µg/mL in the assay with Aspergillus flavus [1] amounted to 19 mm; in the assay with Aspergillus niger [2], 23 mm; in the assay on Saccharomyces cerevisiae [3], 17 mm; in the assay on Diutina rugosa [4], 11 mm; in the assay with Candida albicans [5], 19 mm. Moreover, the zone of inhibition at 50 µg/mL in the assay on Aspergillus flavus [6] amounted to 12 mm; with Aspergillus niger [7] it was 17 mm; in the assay with Saccharomyces cerevisiae [8], 11 mm; in the assay with Diutina rugosa [9] it was 0 mm; in the assay with Candida albicans [10] it was 13 mm. Moreover, the MIC with Klebsiella pneumoniae worked out at 12.5 µg/mL (≈ 55.9 µM); with Pseudomonas aeruginosa, 1.56 µg/mL (≈ 6.97 µM); against Escherichia coli, 100 µg/mL (≈ 447 µM); in assay [11] it was 1.56 µg/mL (≈ 6.97 µM); against Staphylococcus aureus, 1.56 µg/mL (≈ 6.97 µM); with Bacillus subtilis, 50 µg/mL (≈ 224 µM).
Regarding `CCOC(=O)C#Cc1ccccc1C`, the zone of inhibition at 100 µg/mL in the assay on Aspergillus flavus [1], with Aspergillus niger [2], with Saccharomyces cerevisiae [3], in the assay with Diutina rugosa [4] and in the assay on Candida albicans [5] was 0 mm throughout. The zone of inhibition at 50 µg/mL in the assay with Aspergillus flavus [6], in the assay on Aspergillus niger [7], in the assay with Saccharomyces cerevisiae [8], in the assay on Diutina rugosa [9] and with Candida albicans [10] was 0 mm in each case. Besides, the MIC (in the assay on Klebsiella pneumoniae; against Pseudomonas aeruginosa; in the assay on Escherichia coli; in assay [11]; in the assay with Staphylococcus aureus; with Bacillus subtilis) was greater than 150 µg/mL throughout.
For the compound `C[C@@H]1[C@H](O)[C@@H](C)/C=C/C=C/C=C/C=C/C=C/C=C/C=C/[C@H](O[C@@H]2O[C@H](C)[C@@H](O)[C@H](N)[C@@H]2O)C[C@@H]2O[C@](O)(C[C@@H](O)C[C@@H](O)[C@H](O)CC[C@@H](O)C[C@@H](O)CC(=O)O[C@H]1C)C[C@H](O)[C@H]2C(=O)O` [AMPHOTERICIN B], the zone of inhibition at 50 µg/mL with Aspergillus flavus [6] was found to be 25 mm; in the assay with Aspergillus niger [7] it was 25 mm; in the assay on Saccharomyces cerevisiae [8], 22 mm; with Diutina rugosa [9] it was 21 mm; in the assay with Candida albicans [10] it was 23.5 mm.
Consider `CCOC(=O)C(C(=O)c1ccco1)=P(c1ccccc1)(c1ccccc1)c1ccccc1`, for which the zone of inhibition at 100 µg/mL in the assay on Aspergillus flavus [1], in the assay on Aspergillus niger [2], with Saccharomyces cerevisiae [3], with Diutina rugosa [4] and in the assay on Candida albicans [5] was 0 mm throughout. The MIC (in the assay on Klebsiella pneumoniae; against Pseudomonas aeruginosa; against Escherichia coli; in assay [11]; in the assay on Staphylococcus aureus; against Bacillus subtilis) was greater than 150 µg/mL in each case.
As for `N#CC#Cc1cccnc1Cl`, the zone of inhibition at 100 µg/mL worked out at 39 mm in the assay with Aspergillus flavus [1]; 30 mm in the assay on Aspergillus niger [2]; 11 mm in the assay with Saccharomyces cerevisiae [3]; 29 mm in the assay on Diutina rugosa [4]; 28 mm in the assay on Candida albicans [5]. Besides, the zone of inhibition at 50 µg/mL in the assay with Aspergillus flavus [6] worked out at 35 mm; in the assay with Aspergillus niger [7], 26 mm; with Saccharomyces cerevisiae [8] it was 0 mm; in the assay with Diutina rugosa [9], 23 mm; in the assay with Candida albicans [10], 23 mm. Moreover, the MIC came to 12.5 µg/mL (≈ 76.9 µM) in the assay on Klebsiella pneumoniae; 0.78 µg/mL (≈ 4.8 µM) against Pseudomonas aeruginosa; 100 µg/mL (≈ 615 µM) against Escherichia coli; 50 µg/mL (≈ 308 µM) in assay [11]; 6.25 µg/mL (≈ 38.4 µM) with Staphylococcus aureus; 3.12 µg/mL (≈ 19.2 µM) in the assay on Bacillus subtilis.

As a reminder, the MIC is the lowest concentration that inhibits growth of the organism.
